The text below walks through data of ChEMBL document CHEMBL3822422, “Discovery of the First α-Amino-3-hydroxy-5-methyl-4-isoxazolepropionic Acid (AMPA) Receptor Antagonist Dependent upon Transmembrane AMPA Receptor Regulatory Protein (TARP) γ-8” (J Med Chem, 2016).

Data set [1] deals with T1, Glutamate receptor 1 (Homo sapiens, UniProt P42261). Description: Antagonist activity at human iGluA1 receptor flip isoform expressed in CHO-S cells assessed as inhibition of glutamate-induced increase in intracellular calcium levels after 2 mins followed by cyclothiazide/glutamate addition by fluo-4 NW dye based fluorescence imaging plate reader method. It counts as cell-based.
T1 sequence (P42261 whole entry, canonical isoform): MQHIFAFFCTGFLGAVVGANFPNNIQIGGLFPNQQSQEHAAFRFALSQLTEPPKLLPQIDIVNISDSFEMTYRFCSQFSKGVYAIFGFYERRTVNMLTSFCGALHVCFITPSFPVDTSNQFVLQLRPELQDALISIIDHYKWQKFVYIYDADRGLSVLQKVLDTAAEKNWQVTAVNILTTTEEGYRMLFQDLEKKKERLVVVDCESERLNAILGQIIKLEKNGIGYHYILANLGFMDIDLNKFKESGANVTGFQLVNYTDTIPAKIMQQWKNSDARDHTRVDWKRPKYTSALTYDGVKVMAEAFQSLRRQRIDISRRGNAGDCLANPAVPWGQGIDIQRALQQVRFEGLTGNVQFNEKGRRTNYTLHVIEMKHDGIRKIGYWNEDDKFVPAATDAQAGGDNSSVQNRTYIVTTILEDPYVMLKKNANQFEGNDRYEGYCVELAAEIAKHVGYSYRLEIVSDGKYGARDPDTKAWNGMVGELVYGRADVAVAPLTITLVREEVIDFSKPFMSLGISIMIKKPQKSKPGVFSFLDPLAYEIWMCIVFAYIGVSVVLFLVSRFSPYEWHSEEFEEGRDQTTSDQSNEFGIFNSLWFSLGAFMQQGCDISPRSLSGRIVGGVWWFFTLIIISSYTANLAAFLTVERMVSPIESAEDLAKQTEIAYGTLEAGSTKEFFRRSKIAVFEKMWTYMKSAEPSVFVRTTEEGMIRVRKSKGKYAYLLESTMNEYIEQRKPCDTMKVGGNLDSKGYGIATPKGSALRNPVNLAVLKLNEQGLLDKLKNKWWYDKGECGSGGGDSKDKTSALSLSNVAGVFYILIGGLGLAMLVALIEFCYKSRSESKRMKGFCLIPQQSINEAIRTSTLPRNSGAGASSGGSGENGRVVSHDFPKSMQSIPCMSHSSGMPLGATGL

Data set [2] has as its target T1, Glutamate receptor 1. Nature of the data set: Antagonist activity at human iGluA1 receptor flop isoform expressed in CHO-S cells coexpressing TARP gamma-2 assessed as inhibition of glutamate-induced increase in intracellular calcium levels after 2 mins followed by cyclothiazide/glutamate addition by fluo-4 AM dye based fluorescence imaging plate reader method. It counts as cell-based. On the technique in general: Calcium flux is commonly read through the fluorescence of an indicator in the cells.

Data set [3] deals with T1, Glutamate receptor 1. Description: Antagonist activity at human iGluA1 receptor flop isoform expressed in CHO-S cells coexpressing TARP gamma-8 and human EAAT3 assessed as inhibition of glutamate-induced increase in intracellular calcium levels after 2 mins followed by cyclothiazide/glutamate addition by fluo-4 AM dye based fluorescence imaging plate reader method. The format is cell-based. Put shortly:
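Transiently transfected CHO-S cells (human GluA1Q flop with TARP γ-8 and human EAAT3, DNA ratio 2:3), frozen, thawed, plated overnight at 37 °C; Fluo-4 AM loading 2 h at 22 °C. Compound added, then 2 min later glutamate (5 μM final); cyclothiazide (20 μM) plus glutamate (45 μM) 2 min after. FLIPR Ca2+ read; inhibition relative to 167 μM nonselective antagonist and buffer baseline; four-parameter logistic IC50; mean ± SEM, n ≥ 2.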

Data set [4] deals with T2, Cytochrome P450 1A2 (Homo sapiens, UniProt P05177).
T2 sequence (P05177 whole entry): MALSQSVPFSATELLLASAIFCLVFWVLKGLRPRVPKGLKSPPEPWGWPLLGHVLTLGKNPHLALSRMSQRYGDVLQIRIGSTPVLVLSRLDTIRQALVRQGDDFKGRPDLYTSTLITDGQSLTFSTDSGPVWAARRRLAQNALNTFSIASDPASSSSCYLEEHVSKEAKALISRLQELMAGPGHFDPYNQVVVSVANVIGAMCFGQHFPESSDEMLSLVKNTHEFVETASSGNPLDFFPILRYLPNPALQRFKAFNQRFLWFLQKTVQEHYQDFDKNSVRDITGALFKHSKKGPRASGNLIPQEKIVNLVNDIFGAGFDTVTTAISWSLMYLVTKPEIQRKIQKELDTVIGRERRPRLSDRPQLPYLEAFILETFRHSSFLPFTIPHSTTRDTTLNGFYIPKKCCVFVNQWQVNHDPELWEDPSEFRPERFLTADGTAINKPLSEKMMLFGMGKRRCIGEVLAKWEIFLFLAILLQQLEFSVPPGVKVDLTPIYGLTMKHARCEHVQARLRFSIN
Nature of the data set: Inhibition of human CYP1A2. It counts as ADME.

Data set [5] in a line: Clearance in rat. The format is ADME, organism-based. The following applies: in vivo.
Data set [6] in a line: AUC in rat plasma at 30 mg/kg, po measured on day 4. The format is ADME, organism-based. The gist of the method: (§1)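 Rats dosed orally at 30 mg/kg for 4 days; plasma Cmax and AUC determined.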
Data set [7] can be described thus: Cmax in rat plasma at 30 mg/kg, po measured on day 4. It counts as ADME, organism-based. Further details: dose 30 mg/kg, route oral. The gist of the method: as §1
Data set [8] can be described thus: Cmax in rat plasma at 30 mg/kg, po measured on day 1. It counts as ADME, organism-based. Further details: dose 30 mg/kg, route oral.
Data set [9] can be described thus: AUC in rat plasma at 30 mg/kg, po measured on day 1. The format is ADME, organism-based.
In data set [10] the test system is Hepatocyte. Nature of the data set: Drug metabolism in rat hepatocytes assessed as glucuronidation by LC/MS/MS analysis. The format is ADME, cell-based.
Data set [11] relates to UGT. Description: Drug metabolism assessed as UGT-mediated compound glucuronidation in rat liver microsomes. The format is ADME. The following applies: read-out: Drug metabolism. Put shortly:
(§2)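 Microsomes incubated with appropriate cofactors for UGT; percent metabolism, n = 1.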

For data set [12], the target named is T1, Glutamate receptor 1. Description: Antagonist activity at human iGluA1 receptor flop isoform expressed in CHO-S cells coexpressing TARP gamma-4 assessed as inhibition of glutamate-induced increase in intracellular calcium levels after 2 mins followed by cyclothiazide/glutamate addition by fluorescence imaging plate reader method. It counts as cell-based. Put shortly: (§3)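 Human GluA1 flop transiently co-expressed with the TARP subtype in CHO-S cells. Frozen cells were thawed, plated at 50,000 cells/well and cultured overnight at 37 °C. Buffer was HBSS with 20 mM HEPES pH 7.4, 2.5 mM probenecid and 4 mM CaCl2. Compound was added, then cyclothiazide (20 μM final) plus glutamate (45 μM final). FLIPR Ca2+ read, normalised to full antagonist block and buffer baseline. Four-parameter IC50; mean ± SEM, n ≥ 2.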

Data set [13] has as its system UGT. Nature of the data set: Drug metabolism assessed as UGT-mediated compound glucuronidation in human liver microsomes. Conditions: read-out: Drug metabolism. It counts as ADME. The gist of the method: as §2
Data set [14] concerns Hepatocyte. Description: Drug metabolism in human hepatocytes assessed as sulfation by LC/MS/MS analysis. It counts as ADME, cell-based.
Data set [15] concerns the target T1, Glutamate receptor 1. Description: Antagonist activity at human iGluA1 receptor flop isoform expressed in CHO-S cells coexpressing TARP gamma-3 assessed as inhibition of glutamate-induced increase in intracellular calcium levels after 2 mins followed by cyclothiazide/glutamate addition by fluorescence imaging plate reader method. It counts as cell-based. The gist of the method:
as §3

Data set [16] relates to Hepatocyte. Nature of the data set: Drug metabolism in human hepatocytes assessed as oxidative metabolite formation. It counts as ADME, cell-based.
Data set [17] deals with Hepatocyte. Nature of the data set: Drug metabolism in rat hepatocytes assessed as oxidative metabolite formation. It counts as ADME, cell-based.
Data set [18] deals with Hepatocyte. Description: Drug metabolism in human hepatocytes assessed as glucuronidation. It counts as ADME, cell-based.
Data set [19] concerns Hepatocyte. Nature of the data set: Drug metabolism in rat hepatocytes assessed as glucuronidation. The format is ADME, cell-based.
Data set [20] has as its target T2, Cytochrome P450 1A2. Description: Induction of CYP1A2 in human hepatocytes at 0.2 to 20 uM compared to omeprazole. It counts as ADME, cell-based, Hepatocyte. The gist of the method: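 Human hepatocytes treated over a concentration range; CYP1A2 fold induction expressed as percent of omeprazole; >30% taken as induction, <15% as none.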
For data set [21], the system named is Rattus norvegicus. Description: Anticonvulsant activity in po dosed Sprague-Dawley rat assessed as inhibition of pentylenetetrazole-induced clonic convulsions administered 30 mins prior to PTZ dosing measured over 30 mins. The format is functional.
Data set [22] deals with Rattus norvegicus. Nature of the data set: Protective index, ratio of TD50 for motor impairment to ED50 for inhibition of pentylenetetrazole-induced clonic convulsions in po dosed Sprague-Dawley rat. Put shortly: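 PI = inverted screen TD50 divided by PTZ ED50. For the ED50, rats were dosed orally 30 min before PTZ (35 mg/kg, sc), with n = 10 per group. Read-out was % block of clonic convulsions; ED50 given with 95% confidence limits.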

The test system of data set [23] is Rattus norvegicus. Description: Toxicity in Sprague-Dawley rat assessed as motor impairment at 30 mg/kg, po by inverted screen test. It counts as organism-based. The following applies: in vivo. Put shortly:
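Oral dosing in rats, then inverted screen motor-function score. Plasma exposure measured. Mean ± SEM of ≥4 rats/group, compared with vehicle control.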

What is called IC50 is the concentration that gives 50% inhibition. Usually clearance stands for the volume of plasma or blood freed of the substance per unit of time. A low value points to a low capacity for elimination. Turning to `CN(c1ccc2[nH]c(=O)sc2c1)c1nc(-c2ccccn2)cs1`, the IC50 is greater than 83.3 µM at Glutamate receptor 1 [1], greater than 83.3 µM on Glutamate receptor 1 [2], 0.07 µM at Glutamate receptor 1 [3] and 0.36 µM against Cytochrome P450 1A2 [4]. In data set [5], this molecule gave a clearance of 96.6 mL/min/kg.

As usually defined, the AUC is concentration integrated over time. Low values mean low exposure, high ones high exposure. As usually defined, the Cmax is the peak of the concentration-time curve. Consider `CN(c1ccc2[nH]ncc2c1)c1nc(-c2ccccn2)cs1`, for which the area under the curve (AUC) was found to be 3150 ng·h/mL in data set [6] and 52300 ng·h/mL in data set [9]. Further, the IC50 was greater than 83.3 µM at Glutamate receptor 1 [1], greater than 83.3 µM at Glutamate receptor 1 [2], 0.147 µM on Glutamate receptor 1 [3] and 0.222 µM on Cytochrome P450 1A2 [4]. Moreover, the values for the Cmax in [7] and in data set [8] were 1930 ng/mL and 3740 ng/mL, respectively. The same molecule registered a clearance in [5] of 71.5 mL/min/kg.

For `CN(c1ccc(O)cc1)c1nc(-c2ccccn2)cs1`, the Drug metabolism entry with Hepatocyte [10] and with Hepatocyte [14] was “metabolite_detected” throughout. Besides, the values for the metabolised in the data set with UGT [11] and in the data set on UGT [13] were 99% and 33%, respectively. Besides, the IC50 at Glutamate receptor 1 [12] was greater than 83.3 µM; on Glutamate receptor 1 [1] it was greater than 83.3 µM; on Glutamate receptor 1 [2], greater than 83.3 µM; at Glutamate receptor 1 [15] it was greater than 83.3 µM; on Glutamate receptor 1 [3] it was 2.97 µM. Besides, in data set [5], the clearance was 234 mL/min/kg.

Take `CC(c1ccc2[nH]c(=O)sc2c1)c1ccn(-c2ccccn2)n1` (racemic): the Drug metabolism result with Hepatocyte [16], with Hepatocyte [17], with Hepatocyte [18] and in the data set with Hepatocyte [19] was “metabolite_detected” throughout. The IC50 was found to be 83.3 µM on Glutamate receptor 1 [1], 83.3 µM at Glutamate receptor 1 [2], 0.122 µM on Glutamate receptor 1 [3] and 8.68 µM at Cytochrome P450 1A2 [4]. The Activity at Cytochrome P450 1A2 [20] was less than 15%. The molecule also came in with a clearance in data set [5] of 115 mL/min/kg.

On to `Cn1ccc(CN(c2ccc3[nH]ncc3c2)c2nc(-c3ccccn3)cs2)n1`, for which the IC50 was 83.3 µM on Glutamate receptor 1 [1], 83.3 µM on Glutamate receptor 1 [2], 0.0539 µM on Glutamate receptor 1 [3] and greater than 10 µM on Cytochrome P450 1A2 [4]. On Cytochrome P450 1A2 [20], the Activity is less than 15%.

For `C[C@@H](c1ccc2[nH]c(=O)sc2c1)c1ccn(-c2ccc(CCC(C)(C)O)cn2)n1`, the IC50 at Glutamate receptor 1 [1] is 9.26 µM; at Glutamate receptor 1 [2], 9.26 µM; on Glutamate receptor 1 [3] it was 0.16 µM. For the same molecule, the clearance in [5] came out at 6 mL/min/kg.

With `CN(c1ccc2[nH]ncc2c1)c1ccn(-c2ccccn2)n1`, the IC50 at Glutamate receptor 1 [1] was greater than 83.3 µM; at Glutamate receptor 1 [2], greater than 83.3 µM; at Glutamate receptor 1 [3] it was 0.353 µM; on Cytochrome P450 1A2 [4], 0.23 µM. This molecule also had a clearance in data set [5] of 61.3 mL/min/kg.

The ED50 is the dose at which the effect has come halfway, by size or by number of responders. In the case of `N#Cc1ccccc1-c1cc(-c2ccccn2)cn(-c2ccccc2)c1=O` [PERAMPANEL], the IC50 at Glutamate receptor 1 [12] worked out at 0.623 µM; on Glutamate receptor 1 [1] it was 6.51 µM; on Glutamate receptor 1 [2], 0.485 µM; on Glutamate receptor 1 [15], 0.243 µM; on Glutamate receptor 1 [3] it was 1.18 µM. In addition, the ED50 in the data set with Rattus norvegicus [21] was determined as 10.6 mg/kg. The “Ratio TD50/ED50” value with Rattus norvegicus [22] is on record as 0.4. The Activity result in the data set with Rattus norvegicus [23] was “Toxic”.

On to `CCOCCN(c1ccc2[nH]c(=O)sc2c1)c1nc(-c2ccccn2)cs1`, for which the IC50 on Glutamate receptor 1 [3] is 0.022 µM.

Take `C[C@@H](c1ccc2[nH]c(=O)sc2c1)c1ccn(-c2ccc(CCO)cn2)n1`: the IC50 came to 83.3 µM on Glutamate receptor 1 [1], 25.7 µM at Glutamate receptor 1 [2] and 0.0616 µM on Glutamate receptor 1 [3]. Moreover, in [5], the clearance was 16.3 mL/min/kg.

In the case of `C[C@H](c1ccc2[nH]c(=O)sc2c1)c1ccn(-c2ccccn2)n1`, the IC50 came to 9.26 µM on Glutamate receptor 1 [1], 83.3 µM at Glutamate receptor 1 [2], 0.615 µM at Glutamate receptor 1 [3] and 4.67 µM on Cytochrome P450 1A2 [4]. The same molecule came in with an Activity on Cytochrome P450 1A2 [20] of less than 15%. In [5], this molecule gave a clearance of 144 mL/min/kg.

For the molecule `C[C@@H](c1ccc2[nH]c(=O)sc2c1)c1ccn(-c2ccccn2)n1`, the IC50 at Glutamate receptor 1 [1] was 9.26 µM; on Glutamate receptor 1 [2], 83.3 µM; on Glutamate receptor 1 [3], 0.0509 µM; on Cytochrome P450 1A2 [4], greater than 10 µM. At Cytochrome P450 1A2 [20], this molecule gave an Activity of less than 15%. In addition, the clearance in data set [5] came to 99 mL/min/kg.

Regarding `C[C@H](c1ccc2[nH]c(=O)sc2c1)c1ccn(-c2ccc(OCCO)cn2)n1`, the IC50 at Glutamate receptor 1 [1] was found to be 9.26 µM; on Glutamate receptor 1 [2], 9.26 µM; on Glutamate receptor 1 [3] it was 1.79 µM.

Regarding `C[C@H](c1ccc2[nH]c(=O)sc2c1)c1ccn(-c2ccc(CCO)cn2)n1`, the half-inhibitory concentration (IC50) on Glutamate receptor 1 [1] worked out at 9.26 µM; on Glutamate receptor 1 [2], 9.26 µM; on Glutamate receptor 1 [3], 2.82 µM.

For the molecule `C[C@@H](c1ccc2[nH]c(=O)sc2c1)c1ccn(-c2ccc(F)cn2)n1`, the IC50 worked out at 83.3 µM on Glutamate receptor 1 [1], 83.3 µM at Glutamate receptor 1 [2] and 0.0536 µM at Glutamate receptor 1 [3]. The molecule also had a clearance in data set [5] of 42.2 mL/min/kg.
